Measured values published in ChEMBL document CHEMBL1165958, “Compounds from Acorus tatarinowii: determination of absolute configuration by quantum computations and cAMP regulation activity” (J Nat Prod, 2010).
The source made the active and inactive calls. The calls are words filed in the database; no cut-off is given here.

Organism: Mus musculus
Test: Induction of cAMP level in mouse NIE115 cells at 50 uM after 30 mins by Alphascreen cAMP assay
Format: functional, cell-based
Outline: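 N1E-115 neuroblastoma cells exposed to each test compound at 50 µM. Intracellular cAMP measured by AlphaScreen and read out as counts per second (cps). Values reported as means with standard error of the mean. Significance marked at p < 0.05, 0.01 and 0.001.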

| Compound | Activity |
| --- | --- |
| C[C@H]1CC[C@H]2C(C)(C)C(=O)[C@@]3(C)C[C@@H](O)[C@@]12C3 | inactive |
| CC(=O)O[C@@H]1C[C@H](C)[C@@]2(CC=C(C)C(=O)C2)[C@@H]1C(C)C | inactive |
| C/C=C\c1cc(OC)c(OC)cc1OC | inactive |
| C=C1CC[C@@H]2[C@@](O)(C1)[C@H](C(C)C)CC[C@@]2(C)O | inactive |
| COc1cc(OC)c(C(=O)C(C)=O)cc1OC | Active |
| COc1ccc(CC(C)=O)cc1OC | inactive |
| COc1cc(OC)c(C(c2cc(OC)c(OC)cc2OC)[C@@H](C)O)cc1OC | Active |
| COc1cc(OC)c(OC)cc1CC(C)=O | Active |
| CC1=CC[C@@]2(CC1=O)[C@H](C(C)C)[C@H](O)C[C@@H]2C | inactive |
| C/C=C/c1cc(OC)c(OC)cc1OC | inactive |
| COc1cc(OC)c(OC)cc1C=O | Active |
| CC1=CC[C@]2(CC1=O)[C@@H](C)CC(=O)[C@H]2C(C)C | inactive |
| C/C=C\c1ccc(OC)c(OC)c1 | inactive |
| COc1cc(OC)c(OC)cc1/C=C\C=O | Active |
| CC1=CC[C@@]2(CC1=O)[C@@H](C(C)C)C(=O)C[C@@H]2C | inactive |
| CCC(=O)c1cc(OC)c(OC)cc1OC | Active |
